The target in assay [1] is T1, Adenosine receptor A1 (Homo sapiens, UniProt P30542).
T1 sequence (P30542 whole entry): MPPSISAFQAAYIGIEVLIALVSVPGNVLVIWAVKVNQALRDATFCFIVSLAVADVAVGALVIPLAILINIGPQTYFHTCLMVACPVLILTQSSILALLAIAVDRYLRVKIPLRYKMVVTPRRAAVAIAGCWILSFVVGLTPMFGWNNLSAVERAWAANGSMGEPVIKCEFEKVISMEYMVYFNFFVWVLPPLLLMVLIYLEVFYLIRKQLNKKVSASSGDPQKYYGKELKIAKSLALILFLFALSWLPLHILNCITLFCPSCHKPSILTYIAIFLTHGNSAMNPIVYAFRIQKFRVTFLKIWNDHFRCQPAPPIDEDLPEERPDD
The experiment in a line: Agonist activity at human Adenosine A1 receptor transfected in CHO-K1 cells assessed as inhibition of forskolin-stimulated cAMP production after 30 mins by multimode microplate reader analysis. It counts as functional, cell-based.

The target of assay [2] is T2, Adenosine receptor A1 (Homo sapiens) (UniProt P30542).
T2 sequence (whole entry): T1 sequence (P30542 whole entry)

The target of assay [3] is T1, Adenosine receptor A1. The experiment in a line: Agonist activity at human Adenosine A1 receptor expressed in yeast cells coexpressed with chimeric GPA1/Galphai1 after 16 hrs by beta galactosidase reporter gene assay. It counts as cell-based.
Assay [4] deals with T3, Adenosine receptor A2a (Homo sapiens, UniProt P29274).
T3 sequence (P29274 whole entry): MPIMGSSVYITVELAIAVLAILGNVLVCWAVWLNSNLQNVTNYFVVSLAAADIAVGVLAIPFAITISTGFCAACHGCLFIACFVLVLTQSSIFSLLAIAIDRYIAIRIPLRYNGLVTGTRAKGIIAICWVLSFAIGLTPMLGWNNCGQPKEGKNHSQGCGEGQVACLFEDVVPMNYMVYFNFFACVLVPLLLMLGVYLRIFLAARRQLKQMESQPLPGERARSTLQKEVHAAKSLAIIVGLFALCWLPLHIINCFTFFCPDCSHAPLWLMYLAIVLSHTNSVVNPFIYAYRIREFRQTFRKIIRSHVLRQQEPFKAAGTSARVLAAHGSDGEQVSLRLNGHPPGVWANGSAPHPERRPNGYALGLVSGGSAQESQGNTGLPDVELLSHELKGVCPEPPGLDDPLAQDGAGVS
For another assay, the target named is T4, Adenosine receptor A3 (Homo sapiens, UniProt P0DMS8).
T4 sequence (P0DMS8 whole entry): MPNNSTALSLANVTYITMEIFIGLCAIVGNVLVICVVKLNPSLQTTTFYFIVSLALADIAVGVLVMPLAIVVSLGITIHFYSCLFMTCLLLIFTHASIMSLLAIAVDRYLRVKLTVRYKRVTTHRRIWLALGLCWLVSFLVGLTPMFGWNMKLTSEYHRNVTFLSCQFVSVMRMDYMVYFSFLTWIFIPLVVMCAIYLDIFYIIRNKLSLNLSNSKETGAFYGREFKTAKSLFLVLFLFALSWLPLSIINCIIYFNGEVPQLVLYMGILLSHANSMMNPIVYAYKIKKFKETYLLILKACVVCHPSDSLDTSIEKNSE
Description: (§1) Agonist activity at human Adenosine A3 receptor transfected in CHO-K1 cells assessed as inhibition of forskolin-stimulated cAMP production after 30 mins by multimode microplate reader analysis. In kind it is functional, cell-based. An outline of the steps: (§2)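 CHO-K1 cells are transiently transfected with receptor (2 µg DNA, FuGene 6) and harvested at 48 h. They are co-incubated with 10 µM forskolin and ligand (10 pM to 1 µM) for 30 min at room temperature. cAMP is measured by LANCE kit. Data are expressed as % of the 10 µM forskolin response.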

For another assay, the target named is T5, Adenosine receptor A2b (Homo sapiens, UniProt P29275).
T5 sequence (P29275 whole entry): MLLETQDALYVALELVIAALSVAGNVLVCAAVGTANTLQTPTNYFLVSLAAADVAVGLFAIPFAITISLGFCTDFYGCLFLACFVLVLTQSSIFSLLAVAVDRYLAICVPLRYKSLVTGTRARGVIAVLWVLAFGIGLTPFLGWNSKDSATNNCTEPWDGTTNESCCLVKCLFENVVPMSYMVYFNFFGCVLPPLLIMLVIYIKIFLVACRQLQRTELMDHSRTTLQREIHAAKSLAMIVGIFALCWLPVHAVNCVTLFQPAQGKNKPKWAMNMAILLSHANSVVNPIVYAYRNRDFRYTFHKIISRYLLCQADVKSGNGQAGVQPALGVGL
Description: (§3) Agonist activity at human Adenosine A2B receptor expressed in yeast cells coexpressed with chimeric GPA1/Galphas after 16 hrs by beta-galactosidase reporter gene assay. It counts as cell-based. The method in brief:
(§4)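 Yeast (Δfar1, FUS1-lacZ) express A2BR from the GAPDH promoter alongside Gpa1p/Gαs chimera. The OD600 is 0.02 and compound is added in 1% v/v DMSO for 16 h at 30°C. β-Galactosidase is read with ONPG at OD430, normalised as (OD430−OD620)/OD620. Three-parameter logistic fit gives EC50 and Emax. Data are from 5-8 independent experiments.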

The target of assay [5] is T3, Adenosine receptor A2a. The experiment in a line: Agonist activity at human Adenosine A2A receptor expressed in yeast cells coexpressed with chimeric GPA1/Galphas after 16 hrs by beta-galactosidase reporter gene assay. In kind it is cell-based.
Assay [6] has as its target T2, Adenosine receptor A1 (Homo sapiens). This is another data set of the same source.
Assay [7] deals with T6, Adenosine receptor A2b (Homo sapiens) (UniProt P29275).
T6 sequence (whole entry): T5 sequence (P29275 whole entry)
The experiment in a line: Binding affinity to human Adenosine A2B receptor expressed in yeast cells coexpressed with GPA1/Galphas. It counts as cell-based. An outline of the steps:
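pKA is derived by non-linear regression of the operational model of agonism applied to 16 h yeast FUS1-lacZ concentration-response data, with A2BR coupled to the GPA1/Gαs chimera.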

Assay [8] deals with T6, Adenosine receptor A2b (Homo sapiens).
The target is the same in assay [9]. Description: Agonist activity at human Adenosine A2B receptor expressed in yeast cells coexpressed with chimeric GPA1/Galphas after 16 hrs by beta-galactosidase reporter gene assay relative to NECA. It counts as cell-based. An outline of the steps:
(§5)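 Yeast (Δfar1, FUS1-lacZ) express A2BR from the GAPDH promoter alongside Gpa1p/Gαs chimera. The OD600 is 0.02 and compound is added in 1% v/v DMSO for 16 h at 30°C. β-Galactosidase is read with ONPG at OD430, normalised as (OD430−OD620)/OD620. […] Three-parameter logistic fit gives EC50 and Emax. Data are from 5-8 independent experiments.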

Assay [10] concerns the target T3, Adenosine receptor A2a. This is another data set of the same source.
Assay [11] concerns the target T7, Adenosine receptor A3 (Homo sapiens) (UniProt P0DMS8).
T7 sequence (whole entry): T4 sequence (P0DMS8 whole entry)
Description: Agonist activity at human Adenosine A3 receptor transfected in CHO-K1 cells assessed as inhibition of forskolin-stimulated cAMP production after 30 mins by multimode microplate reader analysis relative to total forskolin. In kind it is functional, cell-based. Set-up: concentration or dose not given beside the values. The method in brief: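 CHO-K1 cells are transiently transfected with receptor (2 µg DNA, FuGene 6) and harvested at 48 h. Cells are resuspended in PBS with 0.1% BSA and 25 µM rolipram, at 2500 cells/well. They are co-incubated with 10 µM forskolin and ligand (10 pM to 1 µM) for 30 min at room temperature. cAMP is measured by LANCE kit. Data are expressed as % of the 10 µM forskolin response.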

In assay [12] the target is T1, Adenosine receptor A1. The experiment in a line: Competitive antagonist activity at human Adenosine A1 receptor expressed in yeast cells after 16 hrs by LacZ reporter gene assay. In kind it is cell-based. Particulars: read-out: pA2 (converted).
Assay [13] concerns the target T1, Adenosine receptor A1. The experiment in a line: Displacement of [3H]CPX from human Adenosine A1 receptor expressed in DDT1MF-2 cells. In kind it is cell-based.
The target in assay [14] is T3, Adenosine receptor A2a. Description: Agonist activity at human Adenosine A2A receptor expressed in yeast cells coexpressed with chimeric GPA1/Galphas at 100 uM after 16 hrs by beta-galactosidase reporter gene assay. It counts as cell-based. The method in brief: (§6)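 Human receptor expressed from GAPDH promoter (p426-GPD) in Δfar1 FUS1-lacZ yeast with Gpa1p(1-467) carrying the 5 C-terminal Gα residues. Cells are grown overnight in SD-URA at 30°C, diluted 1:10 and grown 8 h. They are set to OD600 0.02 and given compound at 1% v/v DMSO for 16 h at 30°C. A2A strain is grown in SD-URA-HIS, with 5 mM 3-amino-triazole in treatment media. Read-out: ONPG, (OD430−OD620)/OD620.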

Assay [15] deals with T2, Adenosine receptor A1 (Homo sapiens). Description: Agonist activity at human Adenosine A1 receptor expressed in yeast cells coexpressed with chimeric GPA1/Galphai1 at 100 uM after 16 hrs by beta galactosidase reporter gene assay. In kind it is cell-based. An outline of the steps:
as §6

In assay [16] the target is T1, Adenosine receptor A1. Description: Displacement of [3H]CPX from human Adenosine A1 receptor expressed in CHO cells. It counts as cell-based.
The target of assay [17] is T6, Adenosine receptor A2b (Homo sapiens). Description: Agonist activity at human Adenosine A2B receptor expressed in yeast cells coexpressed with chimeric GPA1/Galphas at 100 µM after 16 hrs by beta-galactosidase reporter gene assay. In kind it is cell-based. The method in brief: as §5
The target in assay [18] is T7, Adenosine receptor A3 (Homo sapiens). Described as §1. In kind it is functional, cell-based. The method in brief: as §2
Assay [19] has as its target T6, Adenosine receptor A2b (Homo sapiens). The description is as §3. In kind it is cell-based. The method in brief:
as §4

Active and inactive are the calls of the source. The rule behind the calls is not given here.

Consider `CCNC(=O)[C@H]1O[C@@H](n2cnc3c(N[C@@H]4CCC[C@H]4O)ncnc32)[C@H](O)[C@@H]1O`, for which the IC50 on Adenosine receptor A1 [1] was 6.17 nM; on Adenosine receptor A3 it was 2.29 nM. Further, the values for the pKA (in assay [2]; at Adenosine receptor A2a [4]; in assay [7]) were 4.8, 4.6 and 4.2, respectively. The EC50 on Adenosine receptor A1 [3] was 316 nM; on Adenosine receptor A2b, 331000 nM; on Adenosine receptor A2a [5] it was 5750 nM. Besides, the log(activity) is 1.6 in assay [6], -0.2 in [8] and 0.3 at Adenosine receptor A2a [10]. The same compound yielded an Emax in assay [9] of 49.2%. In [11], the Activity was -37.9%.
Turning to `O[C@@H]1[C@H](O)[C@@H](CSc2ccccc2F)O[C@H]1n1cnc2c(N[C@@H]3CCC[C@H]3O)ncnc21` [GS-9667], the Kb on Adenosine receptor A1 [12] is 5010 nM. Also, the pKA result (in assay [2]; on Adenosine receptor A2a [4]; in [7]) was “inactive” each time. In addition, the values for the inhibitory constant (Ki) on Adenosine receptor A1 [13] and at Adenosine receptor A1 [16] were 113 nM and 1100 nM, respectively. Further, the outcome (on Adenosine receptor A2a [14]; in [15]; in [17]) was inactive.
With `OC[C@H]1O[C@@H](n2cnc3c(NC45CC6CC(CC(C6)C4)C5)ncnc32)[C@H](O)[C@@H]1O`, at Adenosine receptor A1 [1], the IC50 is 19.1 nM. In assay [2], this compound gave a pKA of 3. Further, the concentration giving a half-maximal response (EC50) on Adenosine receptor A1 [3] is 15800 nM. The pKA entry (at Adenosine receptor A2a [4]; in assay [7]) was “inactive” throughout. Besides, the pIC50 result in [18] is “inactive”. The pEC50 result (in assay [19]; on Adenosine receptor A2a [5]) was “inactive” throughout. In assay [6], this compound gave a log(activity) of 1.8. The Emax entry in assay [9] is “inactive”. In addition, the outcome in [11] was inactive.
For the compound `CCNC(=O)[C@H]1O[C@@H](n2cnc3c(NC4C5CC6CC(C5)CC4C6)ncnc32)[C@H](O)[C@@H]1O` (some centres undefined), at Adenosine receptor A1 [1], the IC50 was 0.398 nM. Moreover, the pKA in [2] was determined as 2.4. On Adenosine receptor A1 [3], this compound gave an EC50 of 15800 nM. The pKA result (on Adenosine receptor A2a [4]; in assay [7]) was “inactive” each time. Besides, in assay [18], the pIC50 result was “inactive”. Further, the pEC50 result (in assay [19]; at Adenosine receptor A2a [5]) was “inactive” in each case. In assay [6], this compound yielded a log(activity) of 2.4. The Emax entry in [9] was “inactive”. The result in [11] was inactive.
For `O[C@@H]1[C@H](O)[C@@H](CSc2ccccc2F)O[C@H]1n1cnc2c(N[C@@H]3CCC[C@H]3OCc3ccccc3)ncnc21`, the Kb at Adenosine receptor A1 [12] is 398 nM. Further, the pKA entry (in assay [2]; on Adenosine receptor A2a [4]; in assay [7]) was “inactive” each time. The result (at Adenosine receptor A2a [14]; in assay [15]; in assay [17]) was inactive.
For the compound `CCNC(=O)[C@H]1O[C@@H](n2cnc3c(N[C@@H]4CCC[C@H]4OCc4ccccc4)ncnc32)[C@H](O)[C@@H]1O`, the IC50 on Adenosine receptor A1 [1] was 0.0295 nM; on Adenosine receptor A3, 269 nM. In addition, the pKA in [2] turned out to be 4.3; on Adenosine receptor A2a [4], 3.9; in [7] it was 3.5. Moreover, the EC50 on Adenosine receptor A1 [3] was 1000 nM; on Adenosine receptor A2b, 126000 nM; on Adenosine receptor A2a [5] it was 15800 nM. Moreover, the log(activity) was found to be 1.6 in assay [6], 0.1 in assay [8] and 0.5 at Adenosine receptor A2a [10]. In assay [9], this compound returned an Emax of 32.2%. Further, the Activity in assay [11] is -38%.
